Compound activity (PubChem)
Only some compounds are listed: those with a hit (about 3.1% of all), similar ones and a draw of the others.
ERAP1 HTS inh – ERAP1 (human) enzyme inhibition; inhibition, % at 10.7 µM; recombinant ERAP1, Leu-AMC fluorescence, 60 min; 340,000 tested, 0.15% active; AID 652197; Q9NZ08;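 active means mean replicate inhibition of at least 30%, or all replicates individually reaching that 30% level; inactive means mean below 30% and not every replicate reaching it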
F508del corr – CFTR F508del correction in bronchial cells; CFBE cells, YFP halide quenching; stimulated with forskolin plus potentiator P3; % fluorescence drop versus neutral controls; activity (quench increase), % at 7.58 µM; 350,000 tested, 0.36% active; AID 720511;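 active means mean added fluorescence quench of at least 8% versus neutral control, with both replicates also reaching 8%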;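 further: cells transiently co-express mutant CFTR-F508del with the halide-sensitive YFP; corrector assay measuring rescue of mutant channel to the surface after 24 h compound exposure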
rRNA inh HTS – inhibits bacterial ribosomal RNA function over humanized ribosomes | 350,000 tested, 1.6% active | E. coli WT GFP vs humanized-ribosome RFP mutants, fluorescence, 24 h; active compounds read low; DMSO median 0, no signal -100 | GFP signal change (wild-type ribosome), % (test concentration not listed);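 active means significant combined selectivity score with lowered wild-type GFP, culture density cut under 30%, mutant RFP and density less affected; inactive means any of these conditions unmet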
SIRT5 block – sirtuin-5 (human) deacylase inhibition | AID 652115 | Purified SirT5, succinyl-peptide AMC, trypsin-coupled fluorescence | 330,000 tested, 1.1% active | inhibition, % at 15 µM | Q9NXA8; in the data active means inhibition above about 15%
Target sequence (Q9NXA8 whole entry, looked up): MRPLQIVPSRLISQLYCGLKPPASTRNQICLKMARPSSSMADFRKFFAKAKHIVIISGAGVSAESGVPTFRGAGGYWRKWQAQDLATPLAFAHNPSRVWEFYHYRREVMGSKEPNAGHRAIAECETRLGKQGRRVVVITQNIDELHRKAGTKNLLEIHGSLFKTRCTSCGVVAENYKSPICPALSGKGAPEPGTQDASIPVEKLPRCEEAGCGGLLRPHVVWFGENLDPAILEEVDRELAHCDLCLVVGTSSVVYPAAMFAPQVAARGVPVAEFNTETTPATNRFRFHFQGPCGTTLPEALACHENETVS
S100A4 inh HTS – S100A4-myosin IIA interaction inhibition | 360,000 tested, 0.14% active | P26447 | S100A4/TAMRA-MyoIIA peptide fluorescence polarization | AID 652163 | inhibition, % at 10.7 µM;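 active means mean inhibition of at least 70% across replicates, with every replicate also reaching that level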
Target sequence (P26447 whole entry, looked up): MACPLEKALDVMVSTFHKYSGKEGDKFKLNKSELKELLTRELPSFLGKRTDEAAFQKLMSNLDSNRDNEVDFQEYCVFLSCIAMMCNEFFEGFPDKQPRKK
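Compound dosing: one dose per compound; test system: human S100A4 monomer with TAMRA-labelled myosin IIA peptide; probe or stimulus: TAMRA-labelled myosin IIA heavy-chain peptide probe, 5 nM; medium: HEPES buffer with Ca2+, pH 7.2; schedule: 5 min incubation before reading; benchmarks: neutral control DMSO, positive control TFP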
Hits are given with their value; 0 = inactive; - = not tested or not shown; ! = repeats disagree.

SMILES	ERAP1 HTS inh	F508del corr	rRNA inh HTS	SIRT5 block	S100A4 inh HTS
CCC(=O)Nc1cccc(NC(=S)NC(=O)c2cccc(C)c2)c1	0	-	-17	0	0
CS(=O)(=O)N1CCN(Cc2cc(=O)n3ccsc3n2)CC1	0	0	0	0	0
COc1ccc(NC(=S)NNc2ccc(S(=O)(=O)Nc3ccccc3C(=O)O)cc2[N+](=O)[O-])cc1	0	0	0	16.8	0
C[C@@H]1CCCCO[C@H](CN(C)C(=O)c2ccncc2)[C@H](C)CN([C@H](C)CO)C(=O)c2cc(NC(=O)c3ccncc3)ccc2O1	0	0	0	0	0
C[C@@H]1CCCCO[C@@H](CN(C)C(=O)Nc2ccc(F)cc2)[C@@H](C)CN([C@H](C)CO)C(=O)c2cc(NC(=O)c3ccncc3)ccc2O1	0	0	0	0	0
C[C@@H]1CCCCO[C@H](CN(C)C(=O)Nc2ccc3c(c2)OCO3)[C@H](C)CN([C@H](C)CO)C(=O)c2cc(NC(=O)Cc3ccccc3)ccc2O1	-	0	0	-	-
CC(C)CC#Cc1ccc2c(c1)O[C@@H](CN(C)C(=O)C1CCCCC1)[C@@H](C)CN([C@@H](C)CO)S2(=O)=O	0	0	0	0	0
O=c1oc(=S)oc2c1[C@H](c1ccc(Cl)cc1)O[C@H](C1CC1)C2	0	0	-43	-	0
O=c1[nH]cnc2c1c(-c1ccccc1)cn2-c1ccccc1	0	0	-31	0	0
COc1ccc(S(=O)(=O)N(C)C[C@@H]2OCCCC[C@@H](C)Oc3ccc(NS(=O)(=O)c4ccc(F)cc4)cc3C(=O)N([C@H](C)CO)C[C@H]2C)cc1	0	0	0	18	0
Cn1c(=O)c(NCCO)c2c3c(cccc31)C(=O)c1ccccc1-2	0	-	0	0	0
CCn1c(-c2cc(-c3cccc(OC)c3)nc3ccccc23)n[nH]c1=S	0	0	-43.9	0	0
C[C@@H]1CCCCO[C@@H](CN(C)C(=O)Nc2cccc3ccccc23)[C@@H](C)CN([C@H](C)CO)C(=O)c2cc(NC(=O)Nc3cccc4ccccc34)ccc2O1	0	0	0	0	0
CC(=O)N1CCc2c(sc(NC(=O)c3ccc4c(c3)OCCO4)c2C#N)C1	0	10.5	0	0	0
COc1cc(/C=N/n2cnnc2)ccc1OS(=O)(=O)c1ccccc1[N+](=O)[O-]	0	0	-19.2	0	0
C[C@H](CO)N1C[C@H](C)[C@@H](CN(C)S(=O)(=O)c2cccs2)Oc2c(NC(=O)c3cnccn3)cccc2C1=O	0	0	0	0	0
COc1cccc(OCCNS(=O)(=O)c2ccccc2[N+](=O)[O-])c1	0	0	-22	0	0
COc1ccc(S(=O)(=O)N2CCCCC2)cc1NC(=O)c1ccccc1	0	0	0	0	0
O=C(C[C@H]1CC[C@@H]2[C@H](COC[C@H](O)CN2S(=O)(=O)c2ccccc2F)O1)NCc1ccccc1F	0	0	0	0	0
COCC(=O)N1CC[C@H]2[C@H](CO)Nc3ccc(C#Cc4ccc(OC)cc4)cc3[C@H]21	0	0	0	15	0
CC(Nc1ccc(F)cc1)=[N+](C)CCNS(=O)(=O)c1ccc(Cl)cc1	38.5	0	0	0	0
COc1ccc(NC(=O)Nc2ccc3c(c2)C(=O)N([C@H](C)CO)C[C@@H](C)[C@@H](CN(C)Cc2ccc4c(c2)OCO4)OCCCC[C@H](C)O3)cc1	0	0	-34!	0	0
O=C(Cn1c2[n+](c3ccc(C(F)(F)F)cc31)CCCCC2)c1ccc2c(c1)OCCO2	0	0	-38	0	0
C[C@H]1CN([C@@H](C)CO)C(=O)c2cccc(NS(C)(=O)=O)c2O[C@H]1CN(C)S(=O)(=O)c1cn(C)cn1	0	0	0	0	0
COc1ccc(S(=O)(=O)N(C)C[C@@H]2OCCCC[C@@H](C)Oc3ccc(NS(=O)(=O)c4ccc(F)cc4)cc3C(=O)N([C@@H](C)CO)C[C@H]2C)cc1	0	0	0	21	0
SMILES	ERAP1 HTS inh	F508del corr	rRNA inh HTS	SIRT5 block	S100A4 inh HTS
Cc1cccc(/C=N/NC(=O)Cc2cccs2)c1	0	0	-19	0	0
Oc1ccc(-c2csc(Nc3ncccn3)n2)cc1O	0	0	-30	0	0
COc1ccc(CCN(C)C(=O)c2cc(-c3ccccc3)nc3ccccc23)cc1OC	0	0	0	0	0
CCn1nc(NC(C)=O)c2cc3cccc(C)c3nc21	75	0	0	0	0
CS(=O)(=O)N(CC(=O)N1CCCCC1)Cc1ccccc1	0	0	0	17.4	0
CCOC(=O)C(Cc1ccnc2ccccc12)=NO	0	0	0	0	0
CNC[C@@H]1Oc2cc(-c3cccc(C(=O)N(C)C)c3)ccc2S(=O)(=O)N([C@H](C)CO)C[C@H]1C	0	0	0	0	0
CCn1c(SCC(=O)Nc2ccc(OC)cc2)nc2nc3c(cc2c1=O)COC(C)(C)C3	0	0	0	-	0
COc1ccc(-c2nc(-c3cccnc3)no2)cc1OC	0	0	0	0	0
